# Test results as given in article PMC4765894 (Journal of Medicinal Chemistry, 2015).
# “Also recorded” adds a separate entry of the source.
# How the values were obtained:
# HIF-1α [1] = experiment: Western blot of HIF-1α expression in HEK-293T cells under hypoxia; assay type: cell-based, human; details: 1 μM, hypoxia (1% O2), 24 h
# How it was run: (§1)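 HEK-293T cells were held under hypoxia (1% O2) for 24 h with or without test compound at 1 μM, with a normoxic comparison. Total protein lysates were resolved by SDS-PAGE and transferred to nitrocellulose. Membranes were blocked 30 min at room temperature in 5% skim milk/TBS-0.1% Tween-20, then given primary antibody overnight at 4 °C and HRP secondary 1 h at room temperature. Detection was chemiluminescent, with β-actin as internal control.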
# HIF-1β = experiment: Western blot of HIF-1β expression in HEK-293T cells under hypoxia; assay type: cell-based, human; details: 1 μM, 24 h
# How it was run: as §1
# [2] = tested on: cyclin-dependent kinase 6 (Cdk6); experiment: Western blot of Cdk6; assay type: cell-based, human; details: 1 μM, hypoxic conditions, 24 h
# How it was run: as §1
# VEGF mRNA = experiment: Real-time PCR of VEGF mRNA under hypoxia; assay type: cell-based, human; details: 1 μM, hypoxic conditions, 24 h, normalized against β-actin
# How it was run: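 Cells were given test compound at 1 μM under hypoxic conditions for 24 h, with normoxic and hypoxic controls. Total RNA was extracted with TRIzol and cDNA made with MMLV reverse transcriptase. SYBR Green real-time PCR used 10-fold diluted cDNA and gene-specific primers: 2 min 50 °C, 10 min 95 °C, then 40 cycles of 15 s 95 °C and 1 min 60 °C. Mean CT values were normalized to β-actin; triplicate runs, averaged.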
# HIF-1 = experiment: Dual luciferase-reporter assay; assay type: cell-based, human; details: HEK-293T, 24 h; for IC50: Homo sapiens
# How it was run: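 HEK-293T seeded at 5 × 10^3 cells/well, attached 24 h, then transiently co-transfected with a firefly reporter carrying five HRE copies from the human VEGF promoter and a Renilla plasmid (pRL-SV40). Cells were then exposed to serially diluted test compound under 1% O2 for 24 h. Dual-Glo firefly read, then Stop & Glo Renilla read (10 min each). Firefly normalized to Renilla; three independent experiments.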
# VEGF secretion = details: cited from earlier work
# HIF-1α [3] = details: 4T1 cells, hypoxic conditions, concentrations between 10 and 100 nM; cited from earlier work
SMILES,expression level of HIF-1α (HIF-1α [1]),regulation of HIF-1β (HIF-1β),protein level of Cdk6 [2],IC50 (HIF-1),also measured
COc1cc([C@H]2O[C@H](c3ccc(O[C@H](C)C(=O)c4ccccc4)c(OC)c3)[C@H](C)[C@H]2C)ccc1O[C@H](C)C(=O)c1ccccc1 [MA11],significantly down-regulated; also recorded: inhibit the expression,did not regulate,decreased,–,–
"COc1ccc([C@@H](O)[C@@H](C)Oc2ccc([C@H]3O[C@H](c4ccc(OC)c(OC)c4)[C@H](C)[C@H]3C)cc2OC)cc1OC [MA04, 4-O-methylsaucerneol]",significantly down-regulated; also recorded: inhibit the expression,did not regulate,decreased,–,VEGF mRNA levels (VEGF mRNA): significantly reduced
COc1ccc(C(=O)[C@@H](C)Oc2ccc([C@H]3O[C@H](c4ccc(O[C@H](C)C(=O)c5ccc(C6(C(F)(F)F)N=N6)cc5)c(OC)c4)[C@H](C)[C@H]3C)cc2OC)cc1OCCOCCOCCNC(=O)CCCC[C@@H]1SC[C@@H]2NC(=O)N[C@@H]21 [MA14],–,–,–,2.32 µM,–
"COc1ccc([C@@H](O)[C@@H](C)Oc2ccc([C@H]3O[C@H](c4ccc(O[C@H](C)[C@H](O)c5ccc(OC)c(OC)c5)c(OC)c4)[C@H](C)[C@H]3C)cc2OC)cc1OC [compound 1, manassantin A, reference compound]",inhibit the expression,did not regulate,–,0.011 ± 0.003 µM,HIF-1 regulated VEGF secretion (VEGF secretion): dramatically reduced; hypoxia-induced HIF-1α expression (HIF-1α [3]): significantly inhibited
C#CCOc1cc(C(=O)[C@@H](C)Oc2ccc([C@H]3O[C@H](c4ccc(O[C@H](C)C(=O)c5ccc(C6(C(F)(F)F)N=N6)cc5)c(OC)c4)[C@H](C)[C@H]3C)cc2OC)ccc1OC [MA13],–,–,–,0.73 µM,–
COc1ccc(C(=O)COc2ccc([C@H]3O[C@H](c4ccc(OCC(=O)c5ccc(OC)c(OC)c5)c(OC)c4)[C@H](C)[C@H]3C)cc2OC)cc1OC [MA07],significantly down-regulated; also recorded: inhibit the expression,did not regulate,decreased,–,–
COc1ccc(C(=O)COc2cc(C(=O)[C@@H](C)Oc3ccc([C@H]4O[C@H](c5ccc(O[C@H](C)C(=O)c6ccc(OC)c(OCC(=O)c7ccc(OC)c(OC)c7)c6)c(OC)c5)[C@H](C)[C@H]4C)cc3OC)ccc2OC)cc1OC [MA02],–,–,–,> 10000 µM,HIF-1 inhibitory activity in luciferase assay (in words) (HIF-1; hypoxia (1% O2)): almost inactive
